{"source": "ChEMBL document CHEMBL2177085", "about": "(J Med Chem, 2012)", "key": {"MOLM-14 [1]": {"tested_on": "MOLM-14", "experiment": "Cytotoxic activity against human MOLM14 cells assessed as cell viability at 10 uM incubated for 3 days by MTT assay", "assay_type": "functional", "settings": "MOLM-14, 72 h, read-out: Activity", "summary_of_the_method": "(§1)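 MTT viability: exponentially growing cells, 10 000 viable cells/well in RPMI plated overnight, then exposed to test compounds for 3 days (HT-29, Molm-14) or 5 days (Mkn-45) at 37 °C, 5% CO2. MTT added for 4 h, then SDS/HCl solubilization overnight and absorbance read at 562 nm. Viability is expressed relative to untreated cells (100%). Triplicate.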"}, "[2]": {"target": "Epidermal growth factor receptor (Homo sapiens) (UniProt P00533)", "sequence (P00533 whole entry)": "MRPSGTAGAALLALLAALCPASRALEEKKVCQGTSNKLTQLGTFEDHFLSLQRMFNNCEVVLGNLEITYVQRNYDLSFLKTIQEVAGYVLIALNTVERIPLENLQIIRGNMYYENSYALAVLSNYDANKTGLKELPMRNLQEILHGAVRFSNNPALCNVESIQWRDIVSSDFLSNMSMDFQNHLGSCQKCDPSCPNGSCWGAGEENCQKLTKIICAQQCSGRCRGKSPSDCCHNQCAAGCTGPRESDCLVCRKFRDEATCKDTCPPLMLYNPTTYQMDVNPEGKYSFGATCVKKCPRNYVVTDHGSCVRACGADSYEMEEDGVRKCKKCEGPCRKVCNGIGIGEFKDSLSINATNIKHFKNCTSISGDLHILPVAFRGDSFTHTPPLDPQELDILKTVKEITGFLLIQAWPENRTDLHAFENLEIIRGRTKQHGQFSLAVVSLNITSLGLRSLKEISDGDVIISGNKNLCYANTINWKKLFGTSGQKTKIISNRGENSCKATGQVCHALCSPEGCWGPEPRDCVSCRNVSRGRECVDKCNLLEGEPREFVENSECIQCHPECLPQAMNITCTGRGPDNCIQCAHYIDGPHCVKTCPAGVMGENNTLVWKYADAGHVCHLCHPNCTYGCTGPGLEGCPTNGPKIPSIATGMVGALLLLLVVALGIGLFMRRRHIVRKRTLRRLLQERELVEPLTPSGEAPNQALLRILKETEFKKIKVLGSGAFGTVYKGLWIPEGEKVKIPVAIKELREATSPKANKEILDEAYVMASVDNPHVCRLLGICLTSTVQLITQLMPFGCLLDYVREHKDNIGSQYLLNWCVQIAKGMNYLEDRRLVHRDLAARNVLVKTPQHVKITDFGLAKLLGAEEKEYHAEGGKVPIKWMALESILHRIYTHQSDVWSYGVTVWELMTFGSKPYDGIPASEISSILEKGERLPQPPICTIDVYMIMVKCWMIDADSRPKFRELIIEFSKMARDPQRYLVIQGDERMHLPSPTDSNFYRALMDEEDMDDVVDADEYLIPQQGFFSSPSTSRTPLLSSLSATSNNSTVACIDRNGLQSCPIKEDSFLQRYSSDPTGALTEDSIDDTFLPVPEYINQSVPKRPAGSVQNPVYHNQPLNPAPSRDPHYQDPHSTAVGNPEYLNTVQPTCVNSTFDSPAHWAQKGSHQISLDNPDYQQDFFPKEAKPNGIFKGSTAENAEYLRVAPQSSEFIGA", "experiment": "Inhibition of EGFR assessed as enzyme residual activity at 10 uM relative to untreated control", "summary_of_the_method": "(§2)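 Residual kinase activity at 10 μM compound, determined by a commercial kinase profiling service (Millipore) across 15 kinases of different classes. Each compound tested in duplicate.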"}, "[3]": {"target": "CDK6/cyclin D3 (Homo sapiens) (UniProt P30281+Q00534)", "experiment": "Inhibition of CDK6/cyclinD3 assessed as enzyme residual activity at 10 uM relative to untreated control", "assay_type": "protein-complex assay", "summary_of_the_method": "as §2"}, "[4]": {"target": "Platelet-derived growth factor receptor beta (Homo sapiens) (UniProt P09619)", "sequence (P09619 whole entry)": "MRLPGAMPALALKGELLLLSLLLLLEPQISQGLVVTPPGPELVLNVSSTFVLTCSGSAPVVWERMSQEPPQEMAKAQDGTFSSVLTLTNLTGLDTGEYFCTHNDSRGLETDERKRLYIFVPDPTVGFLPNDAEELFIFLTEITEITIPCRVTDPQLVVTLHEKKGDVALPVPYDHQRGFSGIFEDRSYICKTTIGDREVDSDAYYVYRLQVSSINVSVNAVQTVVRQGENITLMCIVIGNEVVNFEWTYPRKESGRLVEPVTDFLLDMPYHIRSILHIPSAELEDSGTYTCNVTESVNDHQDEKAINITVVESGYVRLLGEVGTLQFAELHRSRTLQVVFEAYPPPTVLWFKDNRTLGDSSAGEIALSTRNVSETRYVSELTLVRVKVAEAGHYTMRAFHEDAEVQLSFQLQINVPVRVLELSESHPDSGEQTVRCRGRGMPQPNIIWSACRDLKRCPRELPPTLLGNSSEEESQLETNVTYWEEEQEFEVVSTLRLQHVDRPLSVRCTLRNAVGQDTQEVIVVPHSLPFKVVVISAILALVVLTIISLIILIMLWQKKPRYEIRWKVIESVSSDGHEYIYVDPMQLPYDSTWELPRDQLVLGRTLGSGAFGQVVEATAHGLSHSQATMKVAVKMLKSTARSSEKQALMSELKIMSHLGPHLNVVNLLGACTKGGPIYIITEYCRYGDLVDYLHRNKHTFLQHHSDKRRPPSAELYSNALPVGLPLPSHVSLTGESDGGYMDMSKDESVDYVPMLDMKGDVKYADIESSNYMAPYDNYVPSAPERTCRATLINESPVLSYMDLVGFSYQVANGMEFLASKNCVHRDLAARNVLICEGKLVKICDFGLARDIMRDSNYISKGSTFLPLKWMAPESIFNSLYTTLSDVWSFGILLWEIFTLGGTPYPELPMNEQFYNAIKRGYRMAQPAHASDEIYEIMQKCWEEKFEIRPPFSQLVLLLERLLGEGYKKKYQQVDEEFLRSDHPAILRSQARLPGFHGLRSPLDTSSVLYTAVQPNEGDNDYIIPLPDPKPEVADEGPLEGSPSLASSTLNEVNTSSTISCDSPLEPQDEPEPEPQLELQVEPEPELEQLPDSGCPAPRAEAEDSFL", "experiment": "Inhibition of PDGFRbeta assessed as enzyme residual activity at 10 uM relative to untreated control", "summary_of_the_method": "as §2"}, "[5]": {"target": "Angiopoietin-1 receptor (Homo sapiens) (UniProt Q02763)", "experiment": "Inhibition of TIE2 assessed as enzyme residual activity at 10 uM relative to untreated control", "summary_of_the_method": "as §2"}, "[6]": {"target": "Cyclin-dependent kinase 1/cyclin B1 (Homo sapiens) (UniProt P06493+P14635)", "experiment": "Inhibition of CDK1/cyclinB assessed as enzyme residual activity at 10 uM relative to untreated control", "assay_type": "protein-complex assay", "summary_of_the_method": "as §2"}, "MKN-45 [7]": {"tested_on": "MKN-45", "experiment": "Induction of apoptosis in human MKN45 assessed as accumulation at subG1 phase at 10 uM incubated for 7 days by flow cytometry (reference value: 10.9 +/- 3.2%)", "assay_type": "functional"}, "HUVEC [8]": {"tested_on": "HUVEC", "experiment": "Induction of apoptosis in human HUVEC assessed as accumulation at subG1 phase at 2.6 uM incubated for 4 days by flow cytometry (reference value: 15.4 +/- 1.5%)", "assay_type": "functional"}, "[9]": {"target": "Protein kinase C epsilon type (Homo sapiens) (UniProt Q02156)", "experiment": "Inhibition of PKCepsilon assessed as enzyme residual activity at 10 uM relative to untreated control", "summary_of_the_method": "as §2"}, "HUVEC [10]": {"tested_on": "HUVEC", "experiment": "Induction of apoptosis in human HUVEC assessed as accumulation at subG1 phase at 0.79 uM incubated for 4 days by flow cytometry (reference value: 15.4 +/- 1.5%)", "assay_type": "functional"}, "MKN-45 [11]": {"tested_on": "MKN-45", "experiment": "Cytotoxic activity against human MKN45 cells assessed as cell viability at 1 uM incubated for 5 days by MTT assay", "assay_type": "functional", "settings": "MKN-45, 120 h, read-out: Activity", "summary_of_the_method": "as §1"}, "MKN-45 [12]": {"tested_on": "MKN-45", "experiment": "Induction of apoptosis in human MKN45 assessed as accumulation at subG1 phase at 15 uM incubated for 7 days by flow cytometry (reference value: 10.9 +/- 3.2%)", "assay_type": "functional"}, "MOLM-14 [13]": {"tested_on": "MOLM-14", "experiment": "Cytotoxic activity against human MOLM14 cells assessed as cell viability at 0.5 uM incubated for 3 days by MTT assay", "assay_type": "functional", "settings": "MOLM-14, 72 h, read-out: Activity", "summary_of_the_method": "as §1"}, "MKN-45 [14]": {"tested_on": "MKN-45", "experiment": "Cytotoxic activity against human MKN45 cells assessed as cell viability at 5 uM incubated for 5 days by MTT assay", "assay_type": "functional", "settings": "MKN-45, 120 h, read-out: Activity", "summary_of_the_method": "as §1"}, "[15]": {"target": "Protein kinase C iota type (Homo sapiens) (UniProt P41743)", "experiment": "Inhibition of PKCiota assessed as enzyme residual activity at 10 uM relative to untreated control", "summary_of_the_method": "as §2"}, "MKN-45 [16]": {"tested_on": "MKN-45", "experiment": "Induction of apoptosis in human MKN45 assessed as accumulation at subG1 phase at 5 uM incubated for 7 days by flow cytometry (reference value: 10.9 +/- 3.2%)", "assay_type": "functional"}, "[17]": {"target": "T1, Glycogen synthase kinase-3 beta (Homo sapiens, UniProt P49841)", "experiment": "Inhibition of GSK3beta assessed as enzyme residual activity at 10 uM relative to untreated control", "summary_of_the_method": "as §2"}, "[18]": {"target": "RAF proto-oncogene serine/threonine-protein kinase (Homo sapiens) (UniProt P04049)", "sequence (P04049 whole entry)": "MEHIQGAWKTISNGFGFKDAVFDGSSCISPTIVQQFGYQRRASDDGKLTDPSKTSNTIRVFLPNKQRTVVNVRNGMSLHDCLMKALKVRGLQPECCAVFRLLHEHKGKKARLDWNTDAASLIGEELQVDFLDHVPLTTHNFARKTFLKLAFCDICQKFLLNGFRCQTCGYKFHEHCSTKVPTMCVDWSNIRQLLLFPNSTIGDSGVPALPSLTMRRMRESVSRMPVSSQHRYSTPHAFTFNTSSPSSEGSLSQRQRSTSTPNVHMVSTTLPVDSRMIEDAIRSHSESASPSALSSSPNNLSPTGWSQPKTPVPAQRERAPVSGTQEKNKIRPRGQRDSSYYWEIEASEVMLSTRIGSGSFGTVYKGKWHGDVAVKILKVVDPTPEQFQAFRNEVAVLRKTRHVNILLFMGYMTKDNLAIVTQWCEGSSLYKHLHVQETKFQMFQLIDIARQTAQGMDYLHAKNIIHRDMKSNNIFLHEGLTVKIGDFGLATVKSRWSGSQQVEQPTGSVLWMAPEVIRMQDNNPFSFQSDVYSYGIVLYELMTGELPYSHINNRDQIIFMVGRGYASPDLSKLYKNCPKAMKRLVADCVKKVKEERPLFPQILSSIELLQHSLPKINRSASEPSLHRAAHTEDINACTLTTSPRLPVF", "experiment": "Inhibition of c-RAF assessed as enzyme residual activity at 10 uM relative to untreated control", "summary_of_the_method": "as §2"}, "MKN-45 [19]": {"tested_on": "MKN-45", "experiment": "Induction of apoptosis in human MKN45 assessed as accumulation at subG1 phase at 1 uM incubated for 7 days by flow cytometry (reference value: 10.9 +/- 3.2%)", "assay_type": "functional"}, "MKN-45 [20]": {"tested_on": "MKN-45", "experiment": "Cytotoxic activity against human MKN45 cells assessed as cell viability at 50 uM incubated for 5 days by MTT assay", "assay_type": "functional", "settings": "MKN-45, 120 h, read-out: Activity", "summary_of_the_method": "as §1"}, "MKN-45 [21]": {"tested_on": "MKN-45", "experiment": "Cytotoxic activity against human MKN45 cells assessed as cell viability at 20 uM incubated for 5 days by MTT assay", "assay_type": "functional", "settings": "MKN-45, 120 h, read-out: Activity", "summary_of_the_method": "as §1"}, "MOLM-14 [22]": {"tested_on": "MOLM-14", "experiment": "Cytotoxic activity against human MOLM14 cells assessed as cell viability at 50 uM incubated for 3 days by MTT assay", "assay_type": "functional", "settings": "MOLM-14, 72 h, read-out: Activity", "summary_of_the_method": "as §1"}, "MOLM-14 [23]": {"tested_on": "MOLM-14", "experiment": "Cytotoxic activity against human MOLM14 cells assessed as cell viability at 20 uM incubated for 3 days by MTT assay", "assay_type": "functional", "settings": "MOLM-14, 72 h, read-out: Activity", "summary_of_the_method": "as §1"}, "MOLM-14 [24]": {"tested_on": "MOLM-14", "experiment": "Cytotoxic activity against human MOLM14 cells assessed as cell viability at 1 uM incubated for 3 days by MTT assay", "assay_type": "functional", "settings": "MOLM-14, 72 h, read-out: Activity", "summary_of_the_method": "as §1"}, "[25]": {"target": "Cyclin-dependent kinase 2/cyclin A (Homo sapiens) (UniProt P24941+P20248+P78396)", "experiment": "Inhibition of CDK2/cyclinA assessed as enzyme residual activity at 10 uM relative to untreated control", "assay_type": "protein-complex assay", "summary_of_the_method": "as §2"}, "[26]": {"experiment": "Inhibition of angiogenesis in chick embryo model assessed as reduction in vessel growth at 26 nM incubated for 24 hrs", "assay_type": "functional, Gallus gallus", "summary_of_the_method": "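White leghorn eggs incubated at 37.5 °C, 62% humidity. At 70 h, albumen removed and shell windowed. From 75 h, 15 agarose pellets (from a 26 mM DMSO stock in 2% agarose; final concentration 26 nM) placed on the area vasculosa.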"}, "MKN-45 [27]": {"tested_on": "MKN-45", "experiment": "Cytotoxic activity against human MKN45 cells assessed as cell viability at 10 uM incubated for 5 days by MTT assay", "assay_type": "functional", "settings": "MKN-45, 120 h, read-out: Activity", "summary_of_the_method": "as §1"}, "[28]": {"target": "T1, Glycogen synthase kinase-3 beta", "experiment": "Inhibition of GSK3beta", "summary_of_the_method": "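IC50 determined by a commercial kinase profiling service (Millipore IC50 Profiler); duplicate testing.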"}, "MKN-45 [29]": {"tested_on": "MKN-45", "experiment": "Induction of apoptosis in human MKN45 assessed as accumulation at subG1 phase at 20 uM incubated for 7 days by flow cytometry (reference value: 10.9 +/- 3.2%)", "assay_type": "functional"}, "MKN-45 [30]": {"tested_on": "MKN-45", "experiment": "Cytotoxic activity against human MKN45 cells assessed as cell viability at 0.5 uM incubated for 5 days by MTT assay", "assay_type": "functional", "settings": "MKN-45, 120 h, read-out: Activity", "summary_of_the_method": "as §1"}, "[31]": {"target": "Receptor-type tyrosine-protein kinase FLT3 (Homo sapiens) (UniProt P36888)", "sequence (P36888 whole entry)": "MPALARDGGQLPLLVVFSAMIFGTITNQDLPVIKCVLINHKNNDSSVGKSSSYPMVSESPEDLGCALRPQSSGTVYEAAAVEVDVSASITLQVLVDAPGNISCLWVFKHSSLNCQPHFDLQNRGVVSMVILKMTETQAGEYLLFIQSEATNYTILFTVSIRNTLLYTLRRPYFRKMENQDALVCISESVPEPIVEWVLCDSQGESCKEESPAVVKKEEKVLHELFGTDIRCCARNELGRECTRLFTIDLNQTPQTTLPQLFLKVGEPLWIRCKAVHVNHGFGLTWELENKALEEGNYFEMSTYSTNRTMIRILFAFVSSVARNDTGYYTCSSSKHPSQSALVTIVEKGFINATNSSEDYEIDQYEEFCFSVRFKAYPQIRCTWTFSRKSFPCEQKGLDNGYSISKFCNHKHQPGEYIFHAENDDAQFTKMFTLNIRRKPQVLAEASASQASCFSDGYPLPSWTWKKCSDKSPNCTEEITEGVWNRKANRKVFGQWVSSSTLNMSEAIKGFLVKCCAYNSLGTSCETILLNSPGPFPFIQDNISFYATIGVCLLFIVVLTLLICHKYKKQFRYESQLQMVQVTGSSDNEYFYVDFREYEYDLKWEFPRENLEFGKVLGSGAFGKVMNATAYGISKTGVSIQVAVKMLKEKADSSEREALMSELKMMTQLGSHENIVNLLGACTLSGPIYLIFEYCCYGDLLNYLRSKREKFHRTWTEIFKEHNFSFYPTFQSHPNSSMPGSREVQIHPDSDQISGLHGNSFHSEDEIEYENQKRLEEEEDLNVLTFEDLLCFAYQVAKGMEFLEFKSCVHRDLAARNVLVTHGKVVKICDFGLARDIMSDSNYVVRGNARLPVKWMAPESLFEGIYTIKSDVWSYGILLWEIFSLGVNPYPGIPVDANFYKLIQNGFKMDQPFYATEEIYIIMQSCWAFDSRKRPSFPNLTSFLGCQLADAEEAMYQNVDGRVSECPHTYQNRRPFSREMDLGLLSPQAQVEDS", "experiment": "Inhibition of FLT3 assessed as enzyme residual activity at 10 uM relative to untreated control", "summary_of_the_method": "as §2"}, "[32]": {"target": "Protein kinase C alpha type (Homo sapiens) (UniProt P17252)", "experiment": "Inhibition of PKCalpha assessed as enzyme residual activity at 10 uM relative to untreated control", "summary_of_the_method": "as §2"}, "[33]": {"target": "Protein kinase C gamma type (Homo sapiens) (UniProt P05129)", "experiment": "Inhibition of PKCgamma assessed as enzyme residual activity at 10 uM relative to untreated control", "summary_of_the_method": "as §2"}}}
{"compound": "COc1cc(C2=C(c3c[nH]c4cnccc34)C(=O)NC2=O)cc(OC)c1OC", "values": [{"measurement": "viability at 10 µM", "setting": "MOLM-14 [1]", "value": 9.35, "unit": "%"}, {"measurement": "Activity", "setting": "[2]", "value": 111, "unit": "%"}, {"measurement": "Activity", "setting": "[3]", "value": 103, "unit": "%"}, {"measurement": "Activity", "setting": "[4]", "value": 106, "unit": "%"}, {"measurement": "Activity", "setting": "[5]", "value": 116, "unit": "%"}, {"measurement": "Activity", "setting": "[6]", "value": 80, "unit": "%"}, {"measurement": "Activity", "setting": "MKN-45 [7]", "value": 16.5, "unit": "%"}, {"measurement": "Activity", "setting": "HUVEC [8]", "value": 66.3, "unit": "%"}, {"measurement": "Activity", "setting": "[9]", "value": 75, "unit": "%"}, {"measurement": "Activity", "setting": "HUVEC [10]", "value": 48, "unit": "%"}, {"measurement": "viability at 1 µM", "setting": "MKN-45 [11]", "value": 107, "unit": "%"}, {"measurement": "Activity", "setting": "MKN-45 [12]", "value": 22.9, "unit": "%"}, {"measurement": "viability at 0.5 µM", "setting": "MOLM-14 [13]", "value": 73.4, "unit": "%"}, {"measurement": "viability at 5 µM", "setting": "MKN-45 [14]", "value": 105, "unit": "%"}, {"measurement": "Activity", "setting": "[15]", "value": 99, "unit": "%"}, {"measurement": "Activity", "setting": "MKN-45 [16]", "value": 15.8, "unit": "%"}, {"measurement": "Activity", "setting": "[17]", "value": 2, "unit": "%"}, {"measurement": "Activity", "setting": "[18]", "value": 117, "unit": "%"}, {"measurement": "Activity", "setting": "MKN-45 [19]", "value": 12.8, "unit": "%"}, {"measurement": "viability at 50 µM", "setting": "MKN-45 [20]", "value": 68.6, "unit": "%"}, {"measurement": "viability at 20 µM", "setting": "MKN-45 [21]", "value": 101, "unit": "%"}, {"measurement": "viability at 50 µM", "setting": "MOLM-14 [22]", "value": 2.4, "unit": "%"}, {"measurement": "viability at 20 µM", "setting": "MOLM-14 [23]", "value": 5.39, "unit": "%"}, {"measurement": "viability at 1 µM", "setting": "MOLM-14 [24]", "value": 54.2, "unit": "%"}, {"measurement": "Activity", "setting": "[25]", "value": 88, "unit": "%"}, {"measurement": "inhibition (INH)", "setting": "[26]", "value": 32, "unit": "%"}, {"measurement": "viability at 10 µM", "setting": "MKN-45 [27]", "value": 108, "unit": "%"}, {"measurement": "IC50", "setting": "[28]", "value": 9, "unit": "nM"}, {"measurement": "Activity", "setting": "MKN-45 [29]", "value": 28.3, "unit": "%"}, {"measurement": "viability at 0.5 µM", "setting": "MKN-45 [30]", "value": 99.2, "unit": "%"}, {"measurement": "Activity", "setting": "[31]", "value": 0, "unit": "%"}, {"measurement": "Activity", "setting": "[32]", "value": 80, "unit": "%"}, {"measurement": "Activity", "setting": "[33]", "value": 83, "unit": "%"}]}
